According to publication PMC7056570 (Molecular cancer therapeutics, 2019):

How the values were obtained:
[1] = test system: silvestrol-resistant 697-R leukemic cells; assay: Cell proliferation of MDR1-overexpressing leukemic cells, 3 days; type: cell-based; conditions: for sensitivity to MDR1 inhibition: 697-R versus 697 cells
[2] = test system: parental 697 leukemic cells; assay: Cell proliferation of parental leukemic cells, 3 days; type: cell-based; conditions: 72 h, read-out: IC50 in 697 cells
[3] = test system: panel of MPNST, schwannoma, and meningioma cell lines; assay: Growth-inhibitory activity compared in the cell line panel; type: cell-based; conditions: all cell lines tested
Summary of the method: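 Compounds were made up as 10-mM stocks in DMSO. Cell lines were authenticated by STR genotyping and confirmed mycoplasma-free. Proliferation was read by resazurin assay.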

STS26T MPNST cells = assay: Flow cytometry cell cycle analysis, STS26T; type: cell-based, human; conditions: one- or two-IC50 doses, three days
ST8814 MPNST cells = assay: Flow cytometry cell cycle analysis, ST8814; type: cell-based, human; conditions: one- or two-IC50 doses, three days
Toxicology study in dogs = type: in vivo; conditions: same protocol, same lab
[4] = cited from earlier work

Row | Compound | sensitivity to MDR1 inhibition [1] | IC50 [2] | potency relative to silvestrol [3] | G2/M fraction (STS26T MPNST cells) | G2/M fraction (ST8814 MPNST cells) | pulmonary toxicity in dogs (Toxicology study in dogs) | IC50 ([1]; MDR1, 72 h, read-out: IC50 in 697-R cells) | oral bioavailability [4]
1 | COc1ccc([C@@]23Oc4cc(OC)cc(OC)c4[C@]2(O)[C@H](O)[C@H](C(N)=O)[C@H]3c2ccccc2)cc1 [Didesmethylrocaglamide] | not sensitive to MDR1 inhibition | 3 nM | ~ 2 fold | marked increase in the G2/M fraction | marked increase in the G2/M fraction | – | – | –
2 | COc1ccc([C@@]23Oc4cc(OC)cc(OC)c4[C@]2(O)[C@H](O)[C@H](C(=O)N(C)C)[C@H]3c2ccccc2)cc1 [Rocaglamide] | not sensitive to MDR1 inhibition | 8 nM | – | marked increase in the G2/M fraction | marked increase in the G2/M fraction | did not produce adverse pulmonary findings | – | –
3 | COC(=O)[C@H]1[C@@H](O)[C@@]2(O)c3c(OC)cc(O[C@@H]4O[C@@H]([C@H](O)CO)CO[C@H]4OC)cc3O[C@@]2(c2ccc(OC)cc2)[C@@H]1c1ccccc1 [Silvestrol, reference compound] | – | 3.5 nM | – | – | – | massive lung damage | 26 nM | < 2%
